Bioassay records: PubChem, The Scripps Research Institute Molecular Screening Center
OX1R antag-1 – OX1R (HCRTR1) antagonists, primary screen, fluorescence, CHO/OX1R cells, Fluo-8 calcium, orexin A; Orexin/Hypocretin receptor type 1 (Homo sapiens), O43613; Fluo-8 calcium fluorescence; 0.43% of 330,000 active; inhibition, % at 5 µM;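 active means inhibition above its plate's threshold, mean inhibition of all tested compounds on the plate plus 3 SD, cut at about 37% in these data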;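 further: 0% = orexin A challenge wells and 100% = SB-334867-A antagonist wells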
GalR3 antagonist – GalR3 antagonists in HEK293 cells, primary screen, cell-based, fluorescence readout; 0.44% of 360,000 active; Galanin receptor type 3 (Homo sapiens), O60755; HEK293 GalR3-CNG cAMP membrane potential fluorescence; galR3 body fused to GalR1 C-terminus; inhibition, % at 3 µM;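 active means inhibition above the screen-wide average plus 3 SD, cut at about 13% in these data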;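 further: forskolin and galanin both at EC90 stimulate the cells; cAMP rise reported by CNG channel membrane potential dye signal; 0% = forskolin plus galanin with DMSO and 100% = forskolin alone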
Target sequence (O60755 1-299 limits assumed): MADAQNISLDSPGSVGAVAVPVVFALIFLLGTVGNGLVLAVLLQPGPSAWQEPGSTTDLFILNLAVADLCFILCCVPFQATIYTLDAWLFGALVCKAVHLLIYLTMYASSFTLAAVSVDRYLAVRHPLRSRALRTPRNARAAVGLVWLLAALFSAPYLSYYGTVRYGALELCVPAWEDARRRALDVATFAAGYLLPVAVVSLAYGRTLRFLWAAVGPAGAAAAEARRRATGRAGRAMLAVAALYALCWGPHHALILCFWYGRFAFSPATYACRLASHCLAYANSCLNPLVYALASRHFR
OX1R antag-2 – antagonists of human orexin 1 receptor (OX1R) | OX1R-expressing cells, FRET antagonist read-out | inhibition, % at 6.6 µM | 1.8% of 330,000 active | AID 485270, 2010; in the data active means inhibition mostly above about 38%, no sharp cut-off; inactive means mostly below about 40%;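 further: 0% = agonist challenge alone and 100% = reference antagonist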
GPR7 antagonist – GPR7 receptor antagonists, primary screen, cell-based, fluorescence, single concentration | Neuropeptides B/W receptor type 1 (Homo sapiens), P48145 | GPR7-expressing cells, fluorescence antagonist assay | inhibition, % at 4.4 µM | 1.1% of 290,000 active | AID 1861, 2009; in the data active means inhibition above about 16%, passing the limit was not always enough;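 further: cells stimulated with the agonist NPW; 0% = agonist with vehicle and 100% = vehicle without agonist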
Target sequence (P48145 whole entry, looked up): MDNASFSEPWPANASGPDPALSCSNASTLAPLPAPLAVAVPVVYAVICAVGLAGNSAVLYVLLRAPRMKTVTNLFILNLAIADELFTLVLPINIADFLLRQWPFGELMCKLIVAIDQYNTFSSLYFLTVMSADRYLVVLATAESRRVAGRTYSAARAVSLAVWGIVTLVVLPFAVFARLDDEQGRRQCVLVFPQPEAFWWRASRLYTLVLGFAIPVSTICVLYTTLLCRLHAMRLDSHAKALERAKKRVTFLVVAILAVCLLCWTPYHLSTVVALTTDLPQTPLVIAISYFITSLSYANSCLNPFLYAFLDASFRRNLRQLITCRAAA
CHO parental Ca – ATP-evoked calcium signal inhibitors, parental CHO, primary screen, counter-screen for OX1R antagonist project, cell-based, fluorescence, Fluo-8 calcium dye; parental CHO-K1, ATP-induced calcium, Fluo-8 fluorescence; inhibition, % at 5.6 µM; 0.63% of 330,000 active; AID 463079, 2010;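 active means inhibition above that plate's mean sample inhibition plus 3 SD, cut at about 26% in these data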;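 further: 0% = ATP-challenged DMSO wells and 100% = DMSO wells without ATP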
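Assay system: untransfected parental CHO cell line. Also added: ATP agonist challenge. Dosing: one dose, 5.6 µM nominal. Measured by: Fluo-8 fluorescence. Read-out: % inhibition. Benchmarks: ATP wells versus no-ATP DMSO wells. Repeats: no replicates.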
GPR7 antag cf – GPR7 receptor antagonists, confirmation, cell-based, fluorescence, single concentration | 52% of 2,400 active | inhibition, % at 4.4 µM | GPR7-expressing cells, calcium fluorescence antagonist mode | shares compounds with GPR7 antagonist; in the data active means inhibition above about 24%;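 further: stimulated with the GPR7 agonist NPW; 0% = agonist plus vehicle and 100% = vehicle alone without agonist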
MCHR1 antag – MCHR1 antagonists in cells, counter-screen for GPR7 antagonist project, cell-based, fluorescence, human; shares compounds with GPR7 antagonist; MCHR1-expressing cells, fluorescence antagonist assay; inhibition, % at 4.4 µM; 62% of 2,400 active; AID 2148, 2009; in the data active means inhibition above about 22%;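 further: 0% = vehicle with agonist and 100% = vehicle without agonist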
Starred values were filed as active, the others as inactive. Hits are enriched below; roughly 3.1% of the tested compounds scored in any of these assays.

For CN(C(=O)CCc1cn(C)c2ccccc12)c1ccc(Oc2cccnc2)cc1 the results were GalR3 antagonist -11.
For Cc1c(O)ccoc1=O the results were OX1R antag-1 -2, GalR3 antagonist 0, OX1R antag-2 14, GPR7 antagonist 21*, CHO parental Ca -9, GPR7 antag cf -1 and MCHR1 antag -6.
COc1ccc(-c2nnn(CC(=O)NCc3ccc4c(c3)OCO4)n2)cc1OC was read as OX1R antag-1 -19, GalR3 antagonist -4, OX1R antag-2 21, GPR7 antagonist 22*, CHO parental Ca -18, GPR7 antag cf 0 and MCHR1 antag 2.
For O=C(c1ccc(S(=O)(=O)Nc2ccccc2)cc1)N1CCCC(C(F)(F)F)C1 (stereo not drawn) the results were OX1R antag-1 3, GalR3 antagonist -2, OX1R antag-2 14, GPR7 antagonist 48*, CHO parental Ca 7, GPR7 antag cf 61* and MCHR1 antag 36*.
CCOC(=O)C(C)Sc1ncnc2c1nnn2-c1ccc(F)cc1 (stereo not drawn) was read as OX1R antag-1 -21, GalR3 antagonist 0, OX1R antag-2 9, GPR7 antagonist 44*, CHO parental Ca -6, GPR7 antag cf 38* and MCHR1 antag 44*.
`COc1cccc(C2c3[nH]c4ccccc4c3CCN2C(=O)c2ccccc2F)c1OC` (stereo not drawn) gave OX1R antag-1 -7, GalR3 antagonist -5, OX1R antag-2 17, GPR7 antagonist 37*, CHO parental Ca -1, GPR7 antag cf 27* and MCHR1 antag 35*.
`O=C1[C@H](c2ccccc2)[C@@H](c2ccncc2)N1c1ccncc1` gave GalR3 antagonist -8.
Screening Cc1ccccc1NC(=O)c1cccc(C(=O)Nc2ccccc2C)n1 returned OX1R antag-1 -39, GalR3 antagonist -7, OX1R antag-2 6, GPR7 antagonist 33*, CHO parental Ca -23, GPR7 antag cf 11 and MCHR1 antag 37*.
Cc1onc(-c2ccccc2)c1C(=O)Nc1ncc([N+](=O)[O-])s1 was read as OX1R antag-1 -3, GalR3 antagonist -6, OX1R antag-2 26, GPR7 antagonist 27*, CHO parental Ca 5, GPR7 antag cf 19 and MCHR1 antag 37*.
`COc1ccc(/C=C2\SC(=O)N(CCNC(=O)CN3C(=O)NC4(CCCC4)C3=O)C2=O)cc1` gave OX1R antag-1 -14, GalR3 antagonist -4, OX1R antag-2 28 and CHO parental Ca -6.
`Cc1cccc(-c2cc(NCCc3cccnc3)n3nccc3n2)c1` gave GalR3 antagonist -3.
Screening O=C(Nc1ccc(Cl)cc1)OCC12COCN1COC2 returned GalR3 antagonist -5.
`O=C(Cc1c[nH]c2ccccc12)Nc1ccc(Nc2cccnc2)c(Br)c1` gave GalR3 antagonist -6.
`OCCCCNCc1ccc(OCc2ccc(Cl)cc2Cl)cc1` gave OX1R antag-1 20, GalR3 antagonist -9, OX1R antag-2 8, GPR7 antagonist 39*, CHO parental Ca 13, GPR7 antag cf 66* and MCHR1 antag 59*.
CCCCNC(=O)C[C@H]1C[C@@]2(C(=O)OC)C(=C[C@H](C(C)(C)C)O[C@@H]2C)N(Cc2ccc3c(c2)OCO3)C1=O was read as GalR3 antagonist -7.
Screening O=C(O)[C@H]1CCCC[C@H]1C(=O)Nc1ccc(S(=O)(=O)N2CCCCC2)cc1 returned OX1R antag-1 -7, GalR3 antagonist -9, OX1R antag-2 18, GPR7 antagonist 23*, CHO parental Ca 8, GPR7 antag cf -17 and MCHR1 antag -5.
Screening COC(=O)C1=C(C)N(C)C(=NCc2ccccc2C(F)(F)F)NC1c1ccc(F)cc1 (stereo not drawn) returned GalR3 antagonist -6.
NC(=O)C1CCN(c2cc(Cl)ccc2[N+](=O)[O-])CC1 was read as OX1R antag-1 -17, GalR3 antagonist -1, OX1R antag-2 36, GPR7 antagonist 26*, CHO parental Ca -18, GPR7 antag cf -9 and MCHR1 antag -10.
Screening Cc1c(C(=O)NCc2ccc(Cl)c(Cl)c2)sc(=O)n1Cc1ccc(S(=O)(=O)N(C)C)cc1 returned GalR3 antagonist 0.
`Cc1cn2c(=O)c3ncn(C4OC(CO)C(O)C4O)c3n(C)c2n1` (stereo not drawn) gave GalR3 antagonist 0.
For CCCCN(C)CC(O)Cn1cc(/C=C/C(=O)c2ccc(C)cc2)c2ccccc21 (stereo not drawn) the results were OX1R antag-1 -16, GalR3 antagonist -18, OX1R antag-2 4, GPR7 antagonist 37*, CHO parental Ca 3, GPR7 antag cf 37* and MCHR1 antag 36*.
Screening CCOC(=O)N1CN(C(=O)OCC)CN(C(=O)OCC)C1 returned OX1R antag-1 -32, GalR3 antagonist -11, OX1R antag-2 11, GPR7 antagonist 18*, CHO parental Ca 3, GPR7 antag cf -12 and MCHR1 antag -7.
`CC(C)CN1CCC1(C)C(=O)Nc1cc(-c2ccccc2)nn1C` (stereo not drawn) gave GalR3 antagonist -7.
For O=C(COC(=O)c1cc([N+](=O)[O-])ccc1N1CCOCC1)Nc1cccc(F)c1 the results were OX1R antag-1 5, GalR3 antagonist 1, OX1R antag-2 71*, GPR7 antagonist 35*, CHO parental Ca 4, GPR7 antag cf 7 and MCHR1 antag 24*.
